In ChEMBL document CHEMBL3259555, “Aromatic diacylhydrazine derivatives as a new class of polo-like kinase 1 (PLK1) inhibitors” (Eur J Med Chem, 2014):

What was measured:
[1] = Cytotoxicity against macrophage (unknown origin) assessed as reduction in cell viability after 24 hrs by MTT assay; type: cell-based; details: macrophages (unknown origin)
In short: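 Macrophages plated at 5×10⁵ cells per well with a range of compound concentrations and incubated 24 h at 37 °C, 5% CO₂. MTT (4 mg/mL stock) added for the final 4 h, plate centrifuged, supernatant removed, DMSO added, absorbance read at 570 nm. Triplicate wells per concentration, assay repeated three times; CC50 (50% viability reduction) given as mean ± SD.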

cells = details: Homo sapiens, Cancer cell lines, 48 h

SMILES	IC50 (cells) [µM]	CC50 at 24 h [1] [µM]
O=C(/C=C/c1ccccc1Cl)NNC(=O)c1ccc2c(c1)OCCO2	4.88	285
COc1ccccc1/C=C/C(=O)NNC(=O)c1ccc2c(c1)OCCO2	8.06	312
O=C(/C=C/c1cccc(F)c1)NNC(=O)c1ccc2c(c1)OCCO2	4.11	221
O=C(/C=C/c1ccccc1F)NNC(=O)c1ccc2c(c1)OCCO2	4.51	302
Cc1cccc(/C=C/C(=O)NNC(=O)c2ccc3c(c2)OCCO3)c1	2.89	281
O=C(/C=C/c1cccc(Br)c1)NNC(=O)c1ccc2c(c1)OCCO2	3.33	351
Cc1ccccc1/C=C/C(=O)NNC(=O)c1ccc2c(c1)OCCO2	7.71	268
O=C(/C=C/c1cccc(Cl)c1)NNC(=O)c1ccc2c(c1)OCCO2	3.56	391

Stronger by IC50 (cells), values ahead:

IC50 (cells) [µM]	SMILES	CC50 at 24 h [1] [µM]
2.33	O=C(/C=C/c1ccc(Br)cc1)NNC(=O)c1ccc2c(c1)OCCO2	259
2.11	O=C(/C=C/c1ccccc1Br)NNC(=O)c1ccc2c(c1)OCCO2	315
1.56	O=C(/C=C/c1cccc([N+](=O)[O-])c1)NNC(=O)c1ccc2c(c1)OCCO2	323
1.13	O=C(/C=C/c1ccc(Cl)cc1)NNC(=O)c1ccc2c(c1)OCCO2	309
1.05	Cc1ccc(/C=C/C(=O)NNC(=O)c2ccc3c(c2)OCCO3)cc1	332
0.99	O=C(/C=C/c1ccc(F)cc1)NNC(=O)c1ccc2c(c1)OCCO2	319
0.93	COc1ccc(/C=C/C(=O)NNC(=O)c2ccc3c(c2)OCCO3)cc1	319
0.89	O=C(/C=C/c1ccccc1[N+](=O)[O-])NNC(=O)c1ccc2c(c1)OCCO2	257
0.61	O=C(/C=C/c1ccc([N+](=O)[O-])cc1)NNC(=O)c1ccc2c(c1)OCCO2	295
0.55	O=C(/C=C/c1ccccc1)NNC(=O)c1ccc2c(c1)OCCO2	312
0.17	COc1cccc(/C=C/C(=O)NNC(=O)c2ccc3c(c2)OCCO3)c1	398
